Compound activity (PubChem)
OX1R antag-1: OX1R (HCRTR1) antagonists, primary screen, fluorescence, CHO/OX1R cells, Fluo-8 calcium, orexin A; 0.43% of 330,000 active; Orexin/Hypocretin receptor type 1 (Homo sapiens), O43613; inhibition, % at 5 µM; AID 434989, 2010; Fluo-8 calcium fluorescence;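 active = inhibition above its plate's threshold, mean inhibition of all tested compounds on the plate plus 3 SD, cut at about 37% in these data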
OX1R antag-2: antagonists of human orexin 1 receptor (OX1R). Orexin/Hypocretin receptor type 1 (Homo sapiens), O43613. OX1R-expressing cells, FRET antagonist read-out. inhibition, % at 6.6 µM. 1.8% of 330,000 active; in the data active = inhibition mostly above about 38%, no sharp cut-off; inactive = mostly below about 40%
TAAR1 agonist: human TAAR1 agonists, primary screen, Fluo-8 calcium fluorescence, CHO RD-HGA16 cells. vehicle wells 0%, saturating PEA agonist 100%. activation, % at 3 µM. Trace amine-associated receptor 1 (Homo sapiens), Q96RJ0. 0.99% of 360,000 active. AID 624467, 2012;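 active = activation above the mean activation of all test compounds in the run plus 3 SD, cut at about 38% in these data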
Target sequence (Q96RJ0 whole entry, looked up): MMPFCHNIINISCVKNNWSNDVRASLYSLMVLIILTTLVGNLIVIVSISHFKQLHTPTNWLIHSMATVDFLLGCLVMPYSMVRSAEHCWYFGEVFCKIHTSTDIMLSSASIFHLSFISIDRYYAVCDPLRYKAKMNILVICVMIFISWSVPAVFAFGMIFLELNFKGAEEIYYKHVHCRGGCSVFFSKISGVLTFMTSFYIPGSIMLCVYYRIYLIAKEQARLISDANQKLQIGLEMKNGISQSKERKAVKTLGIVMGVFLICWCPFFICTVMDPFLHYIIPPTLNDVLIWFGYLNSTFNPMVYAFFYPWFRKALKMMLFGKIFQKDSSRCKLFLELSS
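Signal – calcium-sensitive Fluo-8 signal, excitation 470-495, emission 515-575 nm · System – RD-HGA16 (CHO) cells co-expressing Gα16 and hTAAR1 · Incubation – 17-24 h seeding, 75 min 37 °C dye, 30 min RT · Compound dosing – 3 µM single concentration · Repeats – no replicates (n 1)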
CHO parental Ca: ATP-evoked calcium signal inhibitors, parental CHO, primary screen, counter-screen for OX1R antagonist project, cell-based, fluorescence, Fluo-8 calcium dye. AID 463079, 2010. parental CHO-K1, ATP-induced calcium, Fluo-8 fluorescence. 0.63% of 330,000 active. inhibition, % at 5.6 µM;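 active = inhibition above that plate's mean sample inhibition plus 3 SD, cut at about 26% in these data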
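Material: parental CHO cells / Compound: single nominal dose of 5.6 µM per compound / Signal: Fluo-8 fluorescence / Replicates: singlicate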
TAAR1 antag: human TAAR1 antagonists, primary screen, Fluo-8 calcium fluorescence, CHO RD-HGA16 cells | Trace amine-associated receptor 1 (Homo sapiens), Q96RJ0 | antagonist | inhibition, % at 3 µM | 1.5% of 360,000 active;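 active = inhibition above a per-plate cutoff, the mean inhibition of test compounds on that plate plus 3 SD, cut at about 49% in these data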
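test system = CHO RD-HGA16 cells bearing hTAAR1 | replication = singlicate | controls = DMSO-only wells and EC80 β-PEA-stimulated wells | reagent = EC80 β-phenethylamine stimulus | read-out basis = percent inhibition of PEA-evoked calcium signal, max/basal emission ratio | schedule = seeding 17-24 h prior, 75-min 37 °C, 30-min RT dye loading | signal = kinetic Fluo-8 calcium fluorescence measurement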
Each line names hits and unclear results; the compound was inactive in the other large screens. An excerpt weighted towards active compounds, which were near 4% of everything screened.

COC(=O)C1=C(C)N(C)C(=NCc2ccc(OC)cc2)NC1c1ccc(Cl)cc1 (stereo not given)	none (no result: OX1R antag-1, OX1R antag-2, CHO parental Ca)
COc1cccc(N(CC(=O)NCCSCc2ccco2)S(=O)(=O)c2ccccc2)c1	OX1R antag-2 45
COc1cccc(OC)c1C(=O)Nc1sc2c(c1C#N)CCC2	OX1R antag-2 55
Cc1ccc(CNC(=O)CCC(=O)Nc2nnc(C(C)C)s2)cc1	none
Cc1nnc(NC(=O)C2CCN(S(=O)(=O)c3cc([N+](=O)[O-])ccc3Cl)CC2)o1	OX1R antag-2 28
O=C(NNC(=O)c1ccccc1O)c1ccc(Cl)c(S(=O)(=O)N2CCc3ccccc32)c1	OX1R antag-1 39.7, OX1R antag-2 62.0, CHO parental Ca 57.2
CCOc1ccc(N/C(SCc2cccc([N+](=O)[O-])c2)=C(/C#N)C(N)=O)cc1	none
CNC(=O)c1ccc(NC(=O)c2ccc3c(=O)n4c(nc3c2)CCC4)cc1	TAAR1 antag 53
CC(=O)c1nn(-c2ccccc2)cc1C(=O)c1ccc(Br)cc1	CHO parental Ca 40.2
COc1cc(C(=O)Nc2c(C)cc(C)cc2C)c([N+](=O)[O-])cc1OC	none
CCc1ccc(C(=O)CSC2=C(C#N)C(c3ccco3)C(C(C)=O)=C(C)N2)cc1 (stereo not given)	none (no result: TAAR1 agonist, TAAR1 antag)
O=C(N/N=C/c1ccc([N+](=O)[O-])s1)c1ccncc1	OX1R antag-2 72 (no result: TAAR1 agonist, TAAR1 antag)
Cc1ccc(NC(=O)C2(NC(=O)c3ccccn3)CCCCC2)cc1Br	OX1R antag-2 67.7
COc1ccc([C@@H]2CC=C(C(=O)O)[C@H](c3ccc(Cl)cc3)N2S(=O)(=O)c2ccccc2C)cc1	OX1R antag-2 48.2
CCCNC(=O)C1(C)CCN1C(=O)c1ccc(C(C)(C)C)cc1 (stereo not given)	none (no result: OX1R antag-1, OX1R antag-2, CHO parental Ca)
COC(=O)c1ccc(OC(=O)CS(=O)c2ccccc2[N+](=O)[O-])cc1 (stereo not given)	OX1R antag-2 63
Cc1ccc(C(=O)N/N=C/c2ccc([N+](=O)[O-])s2)cc1	none
CCc1nc2nc(C)c(NS(=O)(=O)c3ccc(C4CCCCC4)cc3)c(=O)n2[nH]1	none
Cc1c(CN2CCN(c3ncc(Cc4ccccc4)cn3)CC2)c(=O)n(-c2ccccc2)n1C	none (no result: OX1R antag-1, OX1R antag-2, CHO parental Ca)
CCC(CC)C(=O)Nc1ccc(Sc2ccc([N+](=O)[O-])cc2)cc1	OX1R antag-1 60, OX1R antag-2 41
CCC(c1nc2ccccc2[nH]1)n1c(=O)c(-c2cccnc2)nc2ccccc21 (stereo not given)	none (no result: OX1R antag-1, OX1R antag-2, CHO parental Ca)
CCCc1cc(=O)oc2c3c(cc(OCC(=O)NCc4ccccn4)c12)OC(C)(C)CC3	TAAR1 antag 49.2
COc1ccc(CCN2CC(C(=O)N(C)CC(=O)Nc3cccc(F)c3)CC2=O)cc1OC (stereo not given)	none
COC(CNC(=O)c1ccc2nc3ccccc3c(=O)n2c1)OC	OX1R antag-2 38
Cc1c(C2(O)CCCCC2)[nH]c2ccc(C(F)(F)F)cc12	OX1R antag-2 52.5, CHO parental Ca 57.1
CCOc1cc(N2CCOCC2)c(OCC)cc1NC(=O)c1cc(-c2ccco2)nc2ccccc12	OX1R antag-2 37, TAAR1 antag 71
CN1CCCCC(NC(=O)c2ccc3ccccc3c2)C1=O (stereo not given)	none (no result: OX1R antag-1, OX1R antag-2, CHO parental Ca)
CCc1cccc(NC(=O)COC(=O)c2cc([N+](=O)[O-])ccc2N2CCOCC2)c1	none
CCOc1ccc(NC(=O)C2CCCCN2S(=O)(=O)c2ccccc2)cc1 (stereo not given)	none
COc1ccc(Cn2cc(CN3CC(N4CCCC4)CS3(=O)=O)nn2)cc1 (stereo not given)	none (no result: OX1R antag-1, OX1R antag-2, CHO parental Ca)
Cn1c(=O)c2c(n(C)c1=O)=NC1(CCCCC1)ON=2	OX1R antag-2 71
CC(Sc1nc2ccccc2c(=O)n1CC1CCCO1)C(=O)N(C)c1ccccc1 (stereo not given)	OX1R antag-2 32
O=C(NCc1ccco1)c1cccc2c1C(=O)c1ccc(N3CCCC3)cc1S2(=O)=O	TAAR1 antag 53
